CDK5 p35 inh – CDK5/p35 (human) kinase inhibition; Q00535+Q15078; Recombinant CDK5/p35, ADP-Glo luminescence, 60 min; inhibition, % at 10 µM; 330,000 tested, 0.01% active; AID 488839;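 active = highest replicate inhibition of at least 50% and at least 75% of replicates reaching 50%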;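 also: plate controls were DMSO neutral control for no effect and GW8510 at 10 µM for full effect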
Target sequence (Q00535 whole entry, looked up): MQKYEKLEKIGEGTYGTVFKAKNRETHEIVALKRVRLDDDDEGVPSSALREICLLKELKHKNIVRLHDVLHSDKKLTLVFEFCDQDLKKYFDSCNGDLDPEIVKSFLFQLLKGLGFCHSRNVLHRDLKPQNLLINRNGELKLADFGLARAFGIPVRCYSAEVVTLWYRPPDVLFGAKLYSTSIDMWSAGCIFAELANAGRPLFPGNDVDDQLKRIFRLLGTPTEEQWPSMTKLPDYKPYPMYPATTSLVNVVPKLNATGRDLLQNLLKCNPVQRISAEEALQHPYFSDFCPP
Target sequence (Q15078 whole entry, looked up): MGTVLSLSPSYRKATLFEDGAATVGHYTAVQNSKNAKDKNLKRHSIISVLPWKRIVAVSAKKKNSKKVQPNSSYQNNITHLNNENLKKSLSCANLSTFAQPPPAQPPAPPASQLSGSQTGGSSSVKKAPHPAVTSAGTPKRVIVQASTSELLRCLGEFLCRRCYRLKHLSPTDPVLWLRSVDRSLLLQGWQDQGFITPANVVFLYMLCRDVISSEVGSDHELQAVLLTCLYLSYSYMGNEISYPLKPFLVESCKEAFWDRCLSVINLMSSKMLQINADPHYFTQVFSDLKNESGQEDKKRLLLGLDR
CAL PDZ FP-1 – inhibitors of human CAL PDZ peptide binding. Q9HD26. purified CAL PDZ, TMR-peptide fluorescence polarization, 1 h. inhibition, % at 20 µM. 330,000 tested, 0.02% active. AID 504414;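 active = highest replicate inhibition of at least 40%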;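 also: plate controls were DMSO neutral control wells for no effect and unlabeled competitor peptide control wells for full effect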
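System: tagged CAL PDZ domain. Schedule: 1 h room-temperature incubation prior to read. Signal: fluorescence polarization (mP). Measure: percent inhibition from loss of millipolarization.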
Statin myotox sup – suppression of simvastatin myotoxicity; C2C12 myotubes + simvastatin, ATP luminescence, 48 h; scaled: DMSO 0, geranylgeraniol control 100; AID 602340; rescue of ATP level, % at 7.49 µM; 330,000 tested, 0.78% active;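 active = mean ATP rescue above about 67%, or every replicate alone reaching that limit, limit read from the data, passing the limit was not always enough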;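 also: myotubes were challenged with 10 µM simvastatin during compound exposure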
CAL PDZ FP-2 – CAL PDZ (human) peptide binding inhibition. Q9HD26. purified CAL PDZ, TMR-peptide fluorescence polarization, 1 h. inhibition, % at 24.9 µM. 300,000 tested, 0.92% active;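 active = mean inhibition of at least 30% with at least half of replicates also reaching 30%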;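 also: 0% = DMSO neutral control and 100% = excess unlabeled competitor peptide PRC23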
S100A4 MyoIIA – blocks human S100A4 binding to myosin IIA peptide. inhibition, % at 10.7 µM. 360,000 tested, 0.14% active. S100A4/TAMRA-MyoIIA peptide fluorescence polarization. AID 652163. P26447;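 active = mean inhibition of at least 70% across replicates, with every replicate also reaching that level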
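Test system – S100A4 monomer (human) · Compound – single-point compound testing · Schedule – 5 min incubation before reading · Probe or stimulus – TAMRA-labelled myosin IIA heavy-chain peptide probe, 5 nM · Benchmarks – neutral control DMSO, positive control TFP · Medium – Calcium-containing HEPES buffer, pH 7.2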
dFosB act – mouse delta FosB homodimer activation; purified delta FosB, TAMRA-CDK5 oligo fluorescence polarization; percent of positive-control signal above neutral wells; 340,000 tested, 0.99% active; activation, % at 25 µM; AID 493131; P13346;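 active = mean activation above about 17%, with every replicate also reaching it, limit read from the data, passing the limit was not always enough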
Starred values were filed as active, the others as inactive; ? = inconclusive; . = not tested or not shown; + = active, no number. Hits are enriched below; roughly 2% of the tested compounds scored in any of these assays.

SMILES	CDK5 p35 inh	CAL PDZ FP-1	Statin myotox sup	CAL PDZ FP-2	S100A4 MyoIIA	dFosB act
CC(=O)OC(C(=O)NCS(=O)(=O)c1ccc(C)cc1)c1cccnc1 (stereo not given)	0	.	0	-4	.	-5
O=c1cc(-c2ccccc2)nc(SCc2ccc(Cl)cc2)[nH]1	-2	-1	32	-1	.	6
COCC(COCCCNC(=O)Nc1ccc(Br)cc1)OC (stereo not given)	1	0	108*	-1	.	-2
CC(=O)Nc1ccc(/C(C)=N/NS(=O)(=O)c2ccc(C)cc2)cc1	-1	0	-3	-4	.	1
Cc1cccc(OCC(=O)Nc2cc(C)ccc2O)c1	0	0	113*	-3	.	-6
COC(=O)COc1ccc2c(-c3ccc(OC)cc3)cc(=O)oc2c1	-2	-1	-3	.	.	-18
CN(C(=O)COC(=O)c1ccc(Br)c(S(=O)(=O)N2CCOCC2)c1)C1CCCCC1	-1	12	1	+	3	-9
CCN1C(c2ccccc2)=C(c2ccccc2)S/C1=C/C=C1\SC(=S)N(C)C1=O	4	-2	.	36*	.	-3
O=C(/C=C\c1ccc2c(c1)OCO2)CC1(O)C(=O)Nc2ccccc21 (stereo not given)	-1	.	7	89*	-2	-5
O=C(c1ccccc1)c1ccccc1NC(=O)C1CCCN1Cc1ccccc1 (stereo not given)	2	-1	.	46*	-6	-4
COC(=O)c1cc(=O)n(CCc2ccccc2F)c(=Nc2ccc(F)c(Cl)c2)s1	-2	-1	110*	.	-2	-12
Cc1ccc(CCNC(=O)CCCn2nc(C)c3c(C)n(-c4ccc(C)cc4)nc3c2=O)cc1	.	-3	-7	0	-9	2
COc1cc(-c2cc(C(=O)Nc3ccncc3)c3ccccc3n2)cc(OC)c1OC	0	-4	-14	-8	6	?
O=C1CSCC(=O)N1Cc1ccc(Cl)c(Cl)c1	0	.	11	43*	-6	6
CCN(Cc1cnn(C)c1)C(=O)c1ccc(OC2CCN(S(=O)(=O)N(C)C)CC2)cc1	0	-1	.	2	-8	-9
COc1ccc(OC)c(CCNC(=O)CN2C(=O)CC(C)(C)S(=O)(=O)c3ccccc32)c1	-2	-8	6	.	-19	-12
O=c1nccc(Nc2ccccc2)[nH]1	1	0	-2	63*	14	-1
CC(=O)Nc1ccc(NC(=O)C(C)OC(=O)c2ccc(S(=O)(=O)N3CCCCC3)cc2)cc1 (stereo not given)	-1	0	-2	-3	1	58*
COc1cccc(C(=O)COC(=O)c2ccc(NC(C)=O)cc2)c1	-1	-1	.	53*	.	-1
CCOc1cc2[nH]c(=O)n(CCC(=O)NCCc3ccc(OC)c(OC)c3)c(=O)c2cc1OCC	-1	-1	.	62*	.	1
CC(=O)NC[C@@H]1[C@@H](c2ccc(C3=CCCCC3)cc2)[C@@H](CO)N1C(=O)NC(C)C	.	.	0	.	.	.
CCN(CC)c1ccc(/C=C(\C#N)c2ccccn2)cc1	0	-3	-44	-2	.	-2
COc1cccc(-c2sc3cc(OC)c(OC)cc3c2-c2ccc(OCCN3CCCCC3)cc2)c1	0	1	-19	-4	.	34*
COC(=O)C(NNc1ccccc1)(NC(=O)c1cccc(F)c1)C(F)(F)F (stereo not given)	1	0	-5	50*	.	-3
CC1CN(C(=O)c2cccc(S(=O)(=O)Nc3cc(Cl)ccc3Cl)c2)CC(C)O1 (stereo not given)	0	-1	.	79*	5	-4
COc1ccc(S(=O)(=O)Nc2ccc3c(c2)C(=O)N([C@H](C)CO)C[C@H](C)[C@@H](CN(C)C(=O)Nc2c(C)noc2C)O3)cc1	-1	-1	126*	0	-6	-1
CCn1c(Cc2ccc(OC)cc2)nnc1SCC(=O)N1CCN(c2ccccc2)CC1	-4	-1	1	11	.	-1
